# Reference: ChEMBL document CHEMBL2311425, “Histone deacetylase (HDAC) inhibitors with a novel connecting unit linker region reveal a selectivity profile for HDAC4 and HDAC5 with improved activity against chemoresistant cancer cells” (J Med Chem, 2013)
# Activity calls are given as the source filed them. The rule behind the calls is not given here.
# Legend:
# A2780 [1] = assay: Cytotoxicity against human A2780 cells after 72 hrs by MTT assay; type: functional, cell-based; conditions: A2780, 72 h
# [2] = tested on: A2780 CisR (Homo sapiens); assay: cells; conditions: 72 h
# Histone deacetylase [3] = assay: Inhibition of HDAC in cisplatin resistant human A2780 cells after 18 hrs by fluorescence assay; type: cell-based
# Histone deacetylase [4] = assay: Inhibition of HDAC in human A2780 cells after 18 hrs by fluorescence assay; type: cell-based
# A2780 [5] = assay: Cytotoxicity against cisplatin resistant human A2780 cells up to 100 uM after 72 hrs by MTT assay; type: functional, cell-based
# Outline: (§1)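 A2780 or its cisplatin-resistant subclone A2780CisR, seeded 5000 cells/well, grown in RPMI 1640 with 10% FCS at 37 °C, 5% CO2. Compound exposure began 24 h after seeding and lasted 72 h. MTT (5 mg/mL in PBS) was added, formazan dissolved in DMSO, absorbance read at 544 and 690 nm. IC50 from four-parameter logistic fit, ≥3 experiments in triplicate.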
# A2780 [6] = assay: Cytotoxicity against human A2780 cells up to 100 uM after 72 hrs by MTT assay; type: functional, cell-based; outline: as §1
SMILES,IC50 (A2780 [1]) [µM],IC50 [2] [µM],IC50 (Histone deacetylase [3]) [µM],IC50 (Histone deacetylase [4]) [µM],Activity (A2780 [5]),Activity (A2780 [6])
Cc1cc(C)cc(NC(=O)NOCCCCCC(=O)NO)c1,2.43,5.11,4.64,5.27,,
O=C(O)CCCCCONC(=O)Nc1ccccc1,23.5,72.5,> 100,> 100,,
O=C(CCCCCONC(=O)c1ccccc1)NO,8.33,5.72,1.26,1.58,,
CC(C)c1ccc(NC(=O)NOCCCCCC(=O)NO)cc1,27.1,58.8,2.05,2.86,,
O=C(CCCCCONC(=O)NNc1ccccc1)NO,34.9,42.4,4.95,5.86,,
Cc1ccc(NC(=O)NOCCCCCC(=O)O)cc1,> 100,> 100,,,inactive,inactive
Cc1ccc(NC(=O)NOCCCCCC(=O)NO)cc1,8.05,10.2,1.43,1.45,,
O=C(CCCCCONC(=O)Nc1cccc2ccccc12)NO,7.63,7.87,0.9,1.06,,
CC(C)(C)c1ccc(NC(=O)NOCCCCCC(=O)NO)cc1,6.34,8.8,1.32,1.41,,
O=C(CCCCCONC(=O)Nc1cnc2ccccc2c1)NO,10.8,11.6,0.85,1.07,,
O=C(CCCCCONC(=O)Nc1ccccc1)NO,8.47,5.47,1.71,1.7,,
O=C(CCCCCONC(=O)Nc1ccc(F)cc1)NO,9.05,9.34,1.66,2.04,,
CC(C)c1ccc(C(=O)NOCCCCCC(=O)NO)cc1,4.13,4.96,0.5,0.6,,
O=C(CCCCCONC(=O)c1ccc(F)cc1)NO,16.4,60.3,2,2.57,,
O=C(CCCCONC(=O)Nc1ccccc1)NO,62.6,35.2,16.6,15.2,,
COc1ccc(NC(=O)NOCCCCCC(=O)NO)cc1,10.3,18.2,5.73,6.64,,
O=C(O)CCCCCONC(=O)Nc1ccc(F)cc1,67.8,73.1,> 100,> 100,,
O=C(CCCCCONC(=O)c1ccc(C(F)(F)F)cc1)NO,9.53,30.8,1.95,2.09,,
CN(O)C(=O)CCCCCONC(=O)Nc1ccccc1,87.9,> 100,> 100,> 100,,
O=C(CCCCCONC(=O)Nc1ccccc1)Nc1ccccc1O,35,84.6,43.9,34,,
Cc1cccc(NC(=O)NOCCCCCC(=O)NO)c1,8.33,8.12,5.38,7.63,,
O=C(O)CCCCCONC(=O)Nc1cccc2ccccc12,> 100,> 100,,,inactive,inactive
Cc1ccc(C(=O)NOCCCCCC(=O)NO)cc1,4.09,5,3.46,4.21,,
Cc1ccccc1C(=O)NOCCCCCC(=O)NO,25.6,33.8,15.4,17.1,,
Nc1ccccc1NC(=O)CCCCCONC(=O)Nc1ccccc1,62.5,86.9,43.9,34,,
COc1ccc(NC(=O)NOCCCCCC(=O)O)cc1,> 100,> 100,,,inactive,inactive
CC(/C=C/C(=O)NO)=C\[C@@H](C)C(=O)c1ccc(N(C)C)cc1 [TRICHOSTATIN],0.29,0.22,,,,
Cc1ccccc1NC(=O)NOCCCCCC(=O)NO,23,30.1,8.86,11.7,,
